Type in all cases: functional
The test system of one experiment is SH-SY5Y. The experiment in a line: Cytotoxicity against human SH-SY5Y cells after 72 hrs by MTT assay. The method, boiled down:
(§1)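 Human cell panel of fibroblasts (CCD25sk), neuroblastoma (SHSY5), pancreatic carcinoma (MiaPaca-2), breast adenocarcinoma (MCF-7), hepatocellular carcinoma (HepG2), melanoma (A2058) and lung carcinoma (A549), tested by colorimetric MTT viability read-out. Doxorubicin served as positive control, and results were expressed as CC50.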

Experiment [1] in a line: Cytotoxicity against human CCD25sk cells after 72 hrs by MTT assay. The method, boiled down:
as §1
A general note: Tetrazolium dyes change colour on reduction, which living cells bring about.

Another experiment concerns HepG2. The experiment in a line: Cytotoxicity against human HepG2 cells after 72 hrs by MTT assay. The conditions noted are these: HepG2, 72 h. The method in brief:
as §1

The next experiment concerns A2058. The experiment in a line: Cytotoxicity against human A2058 cells after 72 hrs by MTT assay. The conditions noted are these: A2058, 72 h. The method in brief:
as §1

The test system of another experiment is A549. The experiment in a line: Cytotoxicity against human A549 cells after 72 hrs by MTT assay. The conditions noted are these: A549, 72 h. The method, boiled down:
as §1

The next experiment relates to MIA PaCa-2. The experiment in a line: Cytotoxicity against human MIAPaCa2 cells after 72 hrs by MTT assay. The conditions noted are these: MIA PaCa-2, 72 h. The method, boiled down:
as §1

A further experiment relates to MCF7. Briefly: Cytotoxicity against human MCF7 cells after 72 hrs by MTT assay. To be noted: MCF7, 72 h. The method in brief:
as §1

The next experiment deals with HeLa. The experiment in a line: Cytotoxicity against human HeLa cells.

From ChEMBL document CHEMBL4145584, “Non-geminal Aliphatic Dihalogenation Pattern in Dichlorinated Diaporthins from Hamigera fusca NRRL 35721” (2018) come the findings set out here.

One may read the CC50 as the concentration that lowers cell viability or growth by half. As to `COc1cc(OC)c2c(=O)oc([C@H](Cl)[C@@H](O)CCl)cc2c1` (relative stereo), in the experiment on SH-SY5Y, half-maximal cytotoxicity (CC50) was put at 39.2 µM.
With `COc1cc(OC)c2c(=O)oc(C[C@@H](O)C(Cl)Cl)cc2c1`, the CC50 worked out at 27 µM in experiment [1] and 19.4 µM in the experiment with SH-SY5Y.
For the compound `COc1cc(OC)c2c(=O)oc([C@@H](Cl)[C@@H](O)CCl)cc2c1` (relative stereo), in the experiment on SH-SY5Y, the CC50 was found to be 36.2 µM.
As to `COc1cccc2c1C(=O)c1c(O)c3c(c(O)c1C2=O)C[C@@](O)(C(=O)CO)C[C@@H]3O[C@H]1C[C@H](N)[C@H](O)[C@H](C)O1` [DOXORUBICIN], the half-maximal cytotoxic concentration (CC50) turned out to be 0.85 µM in experiment [1]; 1.95 µM with HepG2; 1.79 µM with A2058; 10.5 µM with A549; 2.97 µM in the experiment on MIA PaCa-2; 7 µM with MCF7. Half-maximal cytotoxicity in the experiment on SH-SY5Y (CC50) was put at 0.7 µM.
Compound `COc1cc(O)c2c(=O)oc(C[C@@H](O)C(Cl)Cl)cc2c1` registered a CC50 in the experiment with HeLa of 28 µM.
